Measurements reported in ChEMBL document CHEMBL1122866, “3-Phenyl-1-indanamines. Potential antidepressant activity and potent inhibition of dopamine, norepinephrine, and serotonin uptake” (J Med Chem, 1985).

Legend:
Assay type in all cases: functional
[1] = molecular target: Sodium-dependent serotonin transporter (Rattus norvegicus, UniProt P31652); experiment: Inhibition of 5-HT uptake in rat synaptosomal fraction
Method in brief: (§1)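 Synaptosomal uptake of DA, NE or 5-HT measured. The IC50 is in nM and is the mean of at least two determinations, each using five test concentrations in triplicate.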

[2] = molecular target: Sodium-dependent dopamine transporter (Rattus norvegicus, UniProt P23977); experiment: Inhibition of dopamine uptake in rat synaptosomal fraction
[3] = molecular target: Norepinephrine transporter (Rattus norvegicus, UniProt Q9WTR4); experiment: Inhibition of noradrenaline uptake in rat synaptosomal fraction; method in brief: as §1
Mus musculus [4] = species: Mus musculus; experiment: Antagonistic activity against tetrabenazine-induced ptosis in mice
Method in brief: (§2)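 Mice dosed intraperitoneally; the result is reported as the ED50 in μmol/kg with a range in parentheses. Test compounds are racemates of >95% isomeric purity by TLC.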

Mus musculus [5] = species: Mus musculus; experiment: Compound was tested for antagonistic activity against 5-HTP-induced potentiation in mice; method in brief: as §2
Mus musculus [6] = species: Mus musculus; experiment: Antagonistic activity against tetrabenazine-induced ptosis in mice.; settings: Mus musculus; read-out: ED50; method in brief: as §2
Mus musculus [7] = species: Mus musculus; experiment: Antagonistic activity against 5-HTP induced potentiation in mice; method in brief: as §2

Sequence of Norepinephrine transporter (Q9WTR4 whole entry): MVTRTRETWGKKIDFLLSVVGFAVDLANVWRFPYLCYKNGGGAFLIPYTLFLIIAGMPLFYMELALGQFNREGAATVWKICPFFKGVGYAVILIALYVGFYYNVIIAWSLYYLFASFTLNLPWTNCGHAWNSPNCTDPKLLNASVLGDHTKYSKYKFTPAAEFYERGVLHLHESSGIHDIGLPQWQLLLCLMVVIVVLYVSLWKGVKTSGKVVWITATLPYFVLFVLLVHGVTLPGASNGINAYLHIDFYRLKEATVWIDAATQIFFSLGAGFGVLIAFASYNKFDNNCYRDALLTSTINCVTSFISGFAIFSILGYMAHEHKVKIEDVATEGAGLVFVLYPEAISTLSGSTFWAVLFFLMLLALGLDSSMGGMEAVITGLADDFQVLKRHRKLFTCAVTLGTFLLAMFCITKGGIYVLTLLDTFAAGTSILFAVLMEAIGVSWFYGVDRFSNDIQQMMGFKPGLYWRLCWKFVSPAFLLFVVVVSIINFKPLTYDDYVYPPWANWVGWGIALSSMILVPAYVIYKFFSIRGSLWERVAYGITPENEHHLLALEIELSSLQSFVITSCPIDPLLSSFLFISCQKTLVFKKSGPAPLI
Sequence of Sodium-dependent serotonin transporter (P31652 whole entry): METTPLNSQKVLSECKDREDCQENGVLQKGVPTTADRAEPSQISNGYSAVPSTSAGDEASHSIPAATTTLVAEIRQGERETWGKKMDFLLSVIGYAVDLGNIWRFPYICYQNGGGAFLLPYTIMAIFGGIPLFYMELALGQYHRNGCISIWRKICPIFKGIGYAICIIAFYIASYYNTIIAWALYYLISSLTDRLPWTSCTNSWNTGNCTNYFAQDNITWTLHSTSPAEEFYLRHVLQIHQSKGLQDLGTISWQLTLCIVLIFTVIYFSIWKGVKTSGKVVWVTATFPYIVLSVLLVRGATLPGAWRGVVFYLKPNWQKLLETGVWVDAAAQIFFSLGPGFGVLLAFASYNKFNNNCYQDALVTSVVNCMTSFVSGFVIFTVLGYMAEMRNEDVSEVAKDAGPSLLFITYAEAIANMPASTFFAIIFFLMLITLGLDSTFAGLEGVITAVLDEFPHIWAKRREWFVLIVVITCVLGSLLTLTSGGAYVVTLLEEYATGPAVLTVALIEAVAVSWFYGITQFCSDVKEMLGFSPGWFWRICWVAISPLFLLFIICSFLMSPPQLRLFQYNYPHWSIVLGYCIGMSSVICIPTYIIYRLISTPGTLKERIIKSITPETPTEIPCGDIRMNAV
Sequence of Sodium-dependent dopamine transporter (P23977 whole entry): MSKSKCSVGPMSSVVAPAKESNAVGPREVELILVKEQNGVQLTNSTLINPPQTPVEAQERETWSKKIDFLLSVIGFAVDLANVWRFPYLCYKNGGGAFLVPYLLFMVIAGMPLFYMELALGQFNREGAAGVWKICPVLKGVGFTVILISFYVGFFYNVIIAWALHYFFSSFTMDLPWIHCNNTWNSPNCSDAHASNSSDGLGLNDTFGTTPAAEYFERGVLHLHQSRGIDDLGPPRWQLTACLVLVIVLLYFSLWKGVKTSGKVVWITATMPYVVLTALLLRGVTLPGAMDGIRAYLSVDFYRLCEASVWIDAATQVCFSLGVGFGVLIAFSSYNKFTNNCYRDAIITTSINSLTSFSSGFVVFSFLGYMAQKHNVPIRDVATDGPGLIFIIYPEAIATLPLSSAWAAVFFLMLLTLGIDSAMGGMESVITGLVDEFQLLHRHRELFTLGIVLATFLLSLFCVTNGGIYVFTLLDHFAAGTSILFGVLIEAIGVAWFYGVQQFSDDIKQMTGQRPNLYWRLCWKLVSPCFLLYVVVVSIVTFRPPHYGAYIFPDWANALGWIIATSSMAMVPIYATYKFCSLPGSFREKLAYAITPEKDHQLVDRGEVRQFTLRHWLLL

Q: How did the IC50 [1] turn out when CNC1CC(c2ccc(Cl)c(Cl)c2)c2ccc(OC)cc21 (configuration not stated) was run?
A: The IC50 was 0.62 nM.

Q: And the IC50 [2]?
A: The IC50 was 2.5 nM.

Q: What about the IC50 [3] of the same molecule?
A: The IC50 was 0.67 nM.

Q: What about the ED50 (Mus musculus [4]) of the same molecule?
A: The ED50 was 7 µM/kg.

Q: What about the ED50 (Mus musculus [5]) of the same molecule?
A: The ED50 was 14 µM/kg.

Q: How did the IC50 [1] turn out when CNCCCC1(c2ccccc2)OC(C)(C)c2ccccc21 (configuration not stated) [TALOPRAM] was run?
A: The IC50 was 1400 nM.

Q: What about the IC50 [2] of the same molecule?
A: Its IC50 is 44000 nM.

Q: And the IC50 [3]?
A: Its IC50 is 2.9 nM.

Q: And the ED50 (Mus musculus [4]; Mus musculus, read-out: ED50)?
A: The ED50 was 1.2 µmol/kg.

Q: And the ED50 (Mus musculus [5]; Mus musculus, read-out: ED50)?
A: The ED50 was 44 µmol/kg.

Q: With OCCNC1CC(c2ccc(Cl)c(Cl)c2)c2ccccc21 (configuration not stated) as the molecule, how does the ED50 (Mus musculus [4]; Mus musculus, read-out: ED50) read?
A: The ED50 was 75 µmol/kg.

Q: What about the ED50 (Mus musculus [6]) of the same molecule?
A: The ED50 was > 111 µmol/kg.

Q: And the ED50 (Mus musculus [5]; Mus musculus, read-out: ED50)?
A: The ED50 was 171 µmol/kg.

Q: What about the ED50 (Mus musculus [7]) of the same molecule?
A: The ED50 was > 111 µmol/kg.

Q: With CN1CCN(C2CC(c3ccc(Cl)c(Cl)c3)c3ccccc32)CC1 (stereo in doubt; 101) as the molecule, how does the IC50 [2] read?
A: The IC50 was 11 nM.

Q: What about the ED50 (Mus musculus [4]) of the same molecule?
A: The ED50 was 48 µM/kg.

Q: What about the ED50 (Mus musculus [5]; Mus musculus, read-out: ED50) of the same molecule?
A: Its ED50 is 97 µmol/kg.

Q: With CNC1CC(c2ccc(Cl)c(Cl)c2)c2ccc(O)cc21 (stereo in doubt; 80) as the molecule, how does the IC50 [1] read?
A: Its IC50 is 0.11 nM.

Q: And the IC50 [2]?
A: Its IC50 is 4.1 nM.

Q: What about the IC50 [3] of the same molecule?
A: The IC50 was 6.3 nM.

Q: And the ED50 (Mus musculus [4]; Mus musculus, read-out: ED50)?
A: Its ED50 is 15 µmol/kg.

Q: And the ED50 (Mus musculus [5]; Mus musculus, read-out: ED50)?
A: The ED50 was 59 µmol/kg.

Q: Which results are given for COc1ccc2c(c1)C(N(C)C)CC2c1ccc(Cl)c(Cl)c1 (stereo in doubt; 79)?
A: IC50 [1]: 2 nM; IC50 [2]: 15 nM; IC50 [3]: 3 nM; ED50 (Mus musculus [4]; Mus musculus, read-out: ED50): 34 µmol/kg; ED50 (Mus musculus [5]; Mus musculus, read-out: ED50): 7.4 µmol/kg

Q: What does the source list for COc1ccc2c(c1)C(N(C)C)CC2c1ccc(Cl)c(Cl)c1 (stereo in doubt; 53)?
A: IC50 [1]: 1.6 nM; IC50 [2]: 10 nM; IC50 [3]: 16 nM; ED50 (Mus musculus [4]): 33 µM/kg; ED50 (Mus musculus [5]): 14 µM/kg

Q: For CNC1CC(c2ccc(Cl)c(Cl)c2)c2ccc(OC)cc21.Cl (configuration not stated), which IC50 [1] is on record?
A: The IC50 was 0.53 nM.

Q: What about the IC50 [2] of the same molecule?
A: The IC50 was 19 nM.

Q: And the IC50 [3]?
A: The IC50 was 19 nM.

Q: And the ED50 (Mus musculus [4]; Mus musculus, read-out: ED50)?
A: Its ED50 is 14 µmol/kg.

Q: And the ED50 (Mus musculus [5])?
A: The ED50 was 2.9 µM/kg.
